For data set [1], the target named is T1, DNA polymerase subunit gamma-1 (Homo sapiens, UniProt P54098).
T1 sequence (P54098 whole entry): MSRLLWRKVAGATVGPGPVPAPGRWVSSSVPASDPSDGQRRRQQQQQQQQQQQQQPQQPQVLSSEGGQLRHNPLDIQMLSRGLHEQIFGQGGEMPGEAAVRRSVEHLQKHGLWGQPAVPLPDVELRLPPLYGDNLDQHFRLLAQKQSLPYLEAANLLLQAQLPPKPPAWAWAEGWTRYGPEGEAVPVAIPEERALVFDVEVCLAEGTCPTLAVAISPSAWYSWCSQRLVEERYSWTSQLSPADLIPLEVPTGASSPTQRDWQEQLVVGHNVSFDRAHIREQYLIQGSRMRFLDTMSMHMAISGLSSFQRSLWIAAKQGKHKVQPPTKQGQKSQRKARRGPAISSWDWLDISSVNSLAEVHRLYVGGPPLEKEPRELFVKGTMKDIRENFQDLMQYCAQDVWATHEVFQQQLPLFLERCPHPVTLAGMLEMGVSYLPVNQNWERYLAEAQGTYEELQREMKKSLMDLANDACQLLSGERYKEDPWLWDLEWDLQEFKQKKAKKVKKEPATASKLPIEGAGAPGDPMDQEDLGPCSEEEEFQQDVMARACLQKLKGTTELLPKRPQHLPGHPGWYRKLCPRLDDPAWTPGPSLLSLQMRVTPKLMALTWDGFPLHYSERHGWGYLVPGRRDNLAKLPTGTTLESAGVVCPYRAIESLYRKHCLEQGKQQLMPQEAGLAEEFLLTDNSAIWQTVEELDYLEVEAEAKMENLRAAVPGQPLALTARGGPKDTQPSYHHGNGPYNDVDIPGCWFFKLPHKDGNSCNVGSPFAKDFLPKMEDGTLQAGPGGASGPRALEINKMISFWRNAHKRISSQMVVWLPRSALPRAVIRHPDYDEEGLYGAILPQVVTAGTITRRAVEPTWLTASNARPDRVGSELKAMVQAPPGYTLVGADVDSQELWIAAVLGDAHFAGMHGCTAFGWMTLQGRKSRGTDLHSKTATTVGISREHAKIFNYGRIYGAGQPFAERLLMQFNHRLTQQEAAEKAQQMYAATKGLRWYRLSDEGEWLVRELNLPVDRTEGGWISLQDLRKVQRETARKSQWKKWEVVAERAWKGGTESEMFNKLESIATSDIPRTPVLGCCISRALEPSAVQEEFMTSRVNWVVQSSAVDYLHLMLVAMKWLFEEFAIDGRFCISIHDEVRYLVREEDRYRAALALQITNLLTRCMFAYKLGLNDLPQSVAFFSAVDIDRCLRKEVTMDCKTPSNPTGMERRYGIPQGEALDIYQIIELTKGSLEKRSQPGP
Put plainly: Inhibition of DNA polymerase gamma.

The next data set has as its target Cytochrome P450 2C9 (Homo sapiens, UniProt P11712). Put plainly: Inhibition of CYP450 2C9. Format: ADME.
Data set [2] in a line: Plasma concentration in rat at 30 mg/kg, po after 1 hr. Format: ADME, organism-based. The arrangement: dose 30 mg/kg, route oral. A digest of the protocol: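 Rats dosed orally at 30 mg/kg; plasma sampled at 1 and 2 h; n = 2 or 3.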
Data set [3] has as its target T2, RNA-directed RNA polymerase (Hepacivirus hominis, UniProt O39930). Put plainly: Inhibition of HCV 3a NS5B RNA dependent RNA polymerase. In a few lines:
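IC50 from the mean of four independent experiments; standard deviations within 30% of the mean.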

The nature of data set [4]: Liver concentration in rat at 10 mg/kg, po after 2 hrs. In kind it is ADME, organism-based. Set-up: dose 10 mg/kg, route oral. To be noted: read-out: Drug uptake.
The subject of another data set is Hepatitis C virus. Put plainly: Inhibition of HCV subgenomic RNA replication in Huh5-2 cells after 48 hrs by replicon assay. Format: functional, organism-based, Hepacivirus hominis. Conditions: Huh-5-2, 48 h; call rule not given here. In a few lines: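 Huh-5-2 cells (Huh-7-derived, genotype 1b subgenomic replicon with luciferase reporter) seeded at 5 × 10^3 per well in DMEM with 10% FBS, 37 °C, 5% CO2; compounds added next day, 48 h exposure; luciferase activity read. EC50 is the concentration reducing replication by 50%. Triplicate, mean of three experiments.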
In general terms: In antiviral work, replicon cells carry a viral genome segment that copies itself.

In data set [5] the target is T2, RNA-directed RNA polymerase. Put plainly: Inhibition of HCV 1b BK six His-tagged C-terminal truncated 544 amino acid NS5B RNA dependent RNA polymerase. The arrangement: species or system Hepatitis C virus subtype 1b. In a few lines:
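HCV genotype 1b (BK) NS5B lacking 47 C-terminal residues, His6-tagged, E. coli-expressed; 7 nM enzyme with 5 µg HCV 3′X RNA template-primer, 50 µM each ATP/GTP/CTP, 2 µM UTP plus [3H]-UTP; pH 7.5 Tris, 5 mM MgCl2. Compounds in DMSO (5% final). 60 min at 25 °C; TCA-precipitable radioactivity read. Triplicate, mean of three experiments.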

The target of the next data set is Cytochrome P450 2D6 (Homo sapiens, UniProt P10635). Put plainly: Induction of CYP450 2D6. In kind it is ADME.
Cytochrome P450 2D6, sequence (P10635 whole entry): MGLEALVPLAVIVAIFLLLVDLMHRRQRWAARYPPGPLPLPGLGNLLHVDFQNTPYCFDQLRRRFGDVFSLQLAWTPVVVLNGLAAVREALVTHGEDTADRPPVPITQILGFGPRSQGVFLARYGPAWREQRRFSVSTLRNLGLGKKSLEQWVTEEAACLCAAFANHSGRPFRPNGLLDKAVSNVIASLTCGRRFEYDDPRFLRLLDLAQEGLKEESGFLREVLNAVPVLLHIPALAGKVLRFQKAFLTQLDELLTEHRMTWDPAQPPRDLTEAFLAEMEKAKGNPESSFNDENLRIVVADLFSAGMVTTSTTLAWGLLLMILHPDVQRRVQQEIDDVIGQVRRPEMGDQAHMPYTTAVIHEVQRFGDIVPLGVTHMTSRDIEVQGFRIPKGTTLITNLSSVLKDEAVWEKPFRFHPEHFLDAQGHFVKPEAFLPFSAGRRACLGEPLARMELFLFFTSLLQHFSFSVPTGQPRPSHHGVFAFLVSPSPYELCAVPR

Some results are limits rather than exact numbers.

The term IC50 denotes the concentration that inhibits the measured activity by half. A low value points to inhibition by little substance. For orientation: EC50 means the concentration that produces a half-maximal response.

T2 sequence (O39930 whole entry): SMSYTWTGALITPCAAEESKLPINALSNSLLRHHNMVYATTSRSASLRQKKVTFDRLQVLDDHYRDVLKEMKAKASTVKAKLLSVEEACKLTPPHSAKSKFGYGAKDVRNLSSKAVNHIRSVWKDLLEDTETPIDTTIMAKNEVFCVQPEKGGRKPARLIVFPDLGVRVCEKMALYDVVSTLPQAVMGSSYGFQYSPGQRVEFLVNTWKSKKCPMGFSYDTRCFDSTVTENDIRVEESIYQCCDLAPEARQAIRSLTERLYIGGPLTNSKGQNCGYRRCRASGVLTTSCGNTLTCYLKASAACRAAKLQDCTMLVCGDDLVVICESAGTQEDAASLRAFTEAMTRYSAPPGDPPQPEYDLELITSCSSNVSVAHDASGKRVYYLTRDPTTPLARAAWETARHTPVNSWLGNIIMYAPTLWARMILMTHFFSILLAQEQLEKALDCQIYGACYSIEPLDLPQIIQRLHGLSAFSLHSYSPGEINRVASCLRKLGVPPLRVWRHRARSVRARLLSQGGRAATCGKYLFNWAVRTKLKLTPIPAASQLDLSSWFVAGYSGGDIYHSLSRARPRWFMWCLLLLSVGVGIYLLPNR
Cytochrome P450 2C9, sequence (P11712 whole entry): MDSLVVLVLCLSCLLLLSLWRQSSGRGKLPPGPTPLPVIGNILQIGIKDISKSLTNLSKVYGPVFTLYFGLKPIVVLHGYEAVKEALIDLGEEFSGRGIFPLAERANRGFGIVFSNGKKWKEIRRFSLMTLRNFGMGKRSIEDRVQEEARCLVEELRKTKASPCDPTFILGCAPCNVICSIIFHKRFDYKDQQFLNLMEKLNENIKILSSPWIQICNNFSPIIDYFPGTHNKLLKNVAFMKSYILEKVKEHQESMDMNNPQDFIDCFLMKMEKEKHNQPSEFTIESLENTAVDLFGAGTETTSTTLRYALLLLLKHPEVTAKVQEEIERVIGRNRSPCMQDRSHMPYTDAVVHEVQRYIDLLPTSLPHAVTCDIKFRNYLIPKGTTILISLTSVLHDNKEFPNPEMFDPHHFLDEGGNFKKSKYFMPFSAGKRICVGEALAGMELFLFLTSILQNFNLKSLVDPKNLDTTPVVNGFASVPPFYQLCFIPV

On to `O=C(O)c1ccc2c(c1)nc(-c1ccc(OCc3cc(N4CCCC4=O)ccc3-c3ccc(Cl)cc3)cc1F)n2C1CCCCC1`, for which the IC50 in data set [1] is more than 10 µM; in data set [3] it was 0.061 µM; in data set [5], 0.017 µM. Also, the Inhibition entry on Cytochrome P450 2C9 is “Not Active”. Further, the concentration at 1 h in data set [2] is 4 µM. Further, the concentration at 2 h in data set [4] was determined as 78.5 µM. For the same molecule, in the data set with Hepatitis C virus, the midpoint of the response, the EC50, lay at 0.32 µM. Further, the Activity result at Cytochrome P450 2D6 is “Not Active”.
